Screening data (PubChem)
TRPC4 block – blocks the mouse TRPC4 cation channel | HEK293 TRPC4beta/mu-opioid, DAMGO-evoked Fluo4 calcium flux; stronger effect = lower value | B-score at 10 µM | actives 0.39% (n = 300,000) | AID 2247;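 active = B-score over 3 SD under the library average, no early fluorescence shift, positive overall ratio signal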
Target sequence (Q9QUQ5 whole entry, looked up): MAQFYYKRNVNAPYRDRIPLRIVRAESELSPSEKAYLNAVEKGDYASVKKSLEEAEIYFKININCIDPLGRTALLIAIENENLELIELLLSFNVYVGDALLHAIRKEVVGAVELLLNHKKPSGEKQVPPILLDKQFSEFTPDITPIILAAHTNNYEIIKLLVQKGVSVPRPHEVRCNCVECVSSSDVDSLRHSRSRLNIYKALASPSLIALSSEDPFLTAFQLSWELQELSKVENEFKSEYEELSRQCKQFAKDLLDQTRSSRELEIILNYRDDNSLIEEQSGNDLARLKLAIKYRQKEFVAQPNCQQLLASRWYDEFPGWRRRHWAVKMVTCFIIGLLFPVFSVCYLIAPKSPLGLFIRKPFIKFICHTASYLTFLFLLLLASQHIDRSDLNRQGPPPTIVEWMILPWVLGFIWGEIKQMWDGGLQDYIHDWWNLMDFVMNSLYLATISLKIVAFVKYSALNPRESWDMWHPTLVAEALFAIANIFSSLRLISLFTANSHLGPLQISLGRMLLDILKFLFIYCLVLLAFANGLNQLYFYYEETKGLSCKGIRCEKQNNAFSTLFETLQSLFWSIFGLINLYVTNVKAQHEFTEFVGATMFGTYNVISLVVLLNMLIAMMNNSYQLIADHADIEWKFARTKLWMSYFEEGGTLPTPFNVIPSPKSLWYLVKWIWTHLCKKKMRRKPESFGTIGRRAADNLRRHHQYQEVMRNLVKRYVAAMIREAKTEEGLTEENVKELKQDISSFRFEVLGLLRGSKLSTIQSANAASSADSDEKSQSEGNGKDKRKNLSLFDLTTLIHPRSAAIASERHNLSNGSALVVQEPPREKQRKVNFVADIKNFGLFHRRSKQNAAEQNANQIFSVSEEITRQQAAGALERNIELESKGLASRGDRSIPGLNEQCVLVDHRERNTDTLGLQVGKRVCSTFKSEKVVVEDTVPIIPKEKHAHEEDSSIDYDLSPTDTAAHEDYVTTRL
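Material: HEK293 cells with stable TRPC4beta plus mu-opioid receptor expression; probe or stimulus: DAMGO in two steps, submaximal then maximal; technique: Fluo4 calcium fluorescence by kinetic imaging, 5 s 1 Hz baseline; measure: integrated fluorescence ratio relative to baseline, converted to per-well B score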
TRPC4 act – TRPC4 (mouse) channel activation | Q9QUQ5 | HEK293 TRPC4beta/mu-opioid, Fluo4 calcium fluorescence; stronger effect = higher value | B-score at 10 µM | actives 0.49% (n = 310,000) | AID 2237;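 active = B-score above 5 SD of library B-scores, and initial fluorescence ratio not above library mean plus 5 SD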;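 also: positive B-score marks a calcium rise read as TRPC4 activation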
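System: HEK293 cells stably co-expressing mouse TRPC4beta and mu-opioid receptor; Schedule: Fluo4 dye loading 45 min at room temperature, 110 s recording; Detection: Fluo4 fluorescence, kinetic; Evaluation: B-scored integrated calcium fluorescence ratio; Controls: buffer (low) and maximal DAMGO (high).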
TRPC4 potent – TRPC4 (mouse) allosteric potentiation | B-score at 10 µM | HEK293 TRPC4beta/mu-opioid, DAMGO EC20, Fluo-4 Ca2+ flux; stronger effect = higher value | actives 0.42% (n = 310,000) | AID 2227;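 active = B-score of calcium response area above 5 SD of library B-scores, with initial fluorescence ratio within 5 SD of library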;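 also: B-score of integrated fluorescence ratio over time as area under calcium response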
TRPC6 act – activates the mouse TRPC6 cation channel; actives 0.13% (n = 310,000); HEK293-TRPC6 membrane potential dye fluorescence; stronger effect = higher value; B-score at 10 µM; Q61143;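 active = B-score of the integrated fluorescence ratio above library mean plus 3 SD, and starting fluorescence ratio within library mean plus 5 SD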;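 also: higher score means more depolarization so channel activation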
TRPC6 inh – mouse TRPC6 channel inhibition | actives 1.1% (n = 310,000) | Q61143 | HEK293-TRPC6, membrane potential dye, ACh-evoked depolarization; stronger effect = lower value | B-score at 10 µM;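 active = B-score under library mean minus 3 SD, initial fluorescence not abnormally high, positive integrated signal ratio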;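 also: B-score derived from integrated fluorescence ratio over the kinetic read; more negative B-score means stronger inhibition of depolarization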
TRPC4 sel inh 2 – second check of whether TRPC6 inhibitors also affect mouse TRPC4 | AID 2776 | shares compounds with TRPC6 inh | HEK293 TRPC4/MOR, membrane potential dye fluorescence; channel activated by saturating DAMGO dose | inhibition, % at 10 µM | actives 42% (n = 920);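 active = compounds whose fluorescence signal differed from control wells by over 3 SD, either direction, in both duplicate plates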
TRPC4 spec – selectivity of TRPC6 inhibitors: effect on mouse TRPC4; shares compounds with TRPC6 inh; HEK293 TRPC4/mu-opioid, membrane potential fluorescence; activity change, negative = inhibition, % at 10 µM; actives 61% (n = 920); AID 2777;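 active = rise or fall in signal beyond 3 SD of buffer-only wells in both replicate plates, either sign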;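 also: integrated kinetic ratio of fluorescence range over baseline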
HEK293 MPD ctr 2-1 – second check of TRPC6 inhibitor effects in parental HEK293 cells. signal change vs control, % at 10 µM. actives 31% (n = 920). parental HEK293 membrane potential dye fluorescence; maximal acetylcholine challenge after compound addition. shares compounds with TRPC6 inh;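 active = membrane potential signal moving either way by over 3 SD of the maximum-effect control, in both duplicate plates, meaning non-specific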
HEK293 MPD ctr-1 – checks TRPC6 inhibitor effects in parental HEK293 cells; parental HEK293 membrane potential dye fluorescence; AID 2780; shares compounds with TRPC6 inh; actives 60% (n = 920); membrane potential signal change, % at 10 µM;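 active = membrane potential signal shifting up or down by more than 3 SD of buffer-only wells, on both duplicate plates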
HEK293 MPD ctr-2 – checks TRPC6 modulator effects in parental HEK293 cells; membrane potential dye fluorescence; actives 51% (n = 2,400); shares compounds with TRPC6 inh; membrane potential signal change, % at 10 µM;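 active = membrane potential signal moves up or down beyond 5 SD from buffer-only wells, on both duplicate plates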
HEK293 MPD ctr 2-2 – second counter-screen for TRPC6 modulators: effect in parental HEK293 cells; shares compounds with TRPC6 inh; membrane potential dye fluorescence; after compound, maximal acetylcholine stimulation; inhibition, % at 10 µM; actives 14% (n = 2,400);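 active = membrane potential signal drops by more than 5 SD from the mean control signal, in both duplicate plates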;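 also: plate controls were acetylcholine ECmax control wells for no effect and buffer only wells for full effect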
TRPC4 ctr mod – selectivity of TRPC6 modulators against mouse TRPC4 | shares compounds with TRPC6 inh | HEK293 TRPC4/mu-opioid, membrane potential fluorescence | percent change from control (negative = decrease, positive = increase), % at 10 µM | actives 69% (n = 2,400) | AID 488927;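 active = membrane potential signal moved up or down beyond 5 SD of buffer control wells, in both duplicate plates, actives on both sides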;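 also: plate controls were assay buffer wells for no effect and DAMGO maximal-effect wells for full effect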
TRPC4 ctr inh 2 – second selectivity test of TRPC6 modulators against mouse TRPC4; HEK293 TRPC4/mu-opioid, membrane potential dye fluorescence; stimulated with maximal-effect DAMGO; actives 55% (n = 2,400); inhibition, % at 10 µM; shares compounds with TRPC6 inh; AID 488928;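 active = drop in membrane potential signal beyond 5 SD of the control wells in both duplicate plates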;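 also: TRPC4 counter screen for TRPC6 hits run under conditions tuned for TRPC6 not TRPC4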
TRPC6 block conf – mouse TRPC6 inhibitor confirmation; shares compounds with TRPC6 inh; HEK293-TRPC6, membrane potential dye, ACh-evoked depolarization; inhibition, % at 10 µM; actives 43% (n = 3,300); AID 488960;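 active = fluorescence ratio falls more than 5 SD below the full-stimulation control mean, in both duplicate runs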;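 also: integrated fluorescence ratio of peak minus minimum over baseline after agonist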
TRPC6 act confirm – mouse TRPC6 activator confirmation; HEK293-TRPC6 membrane potential dye fluorescence, FDSS; AID 488961; activation, % at 10 µM; actives 11% (n = 2,800); shares compounds with TRPC6 inh;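 active = ratio signal rise beyond 5 SD above unstimulated control wells' mean, seen in both duplicate runs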;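 also: plate controls were buffer EC0 wells for no effect and acetylcholine ECmax response for full effect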
* marks the source's active call; other numbers are inactive results; i = inactive; · = no result shown; + = active, no number. Shown are actives, neighbours in structure and some others; about 2.3% of the full set was active somewhere.

SMILES	TRPC4 block	TRPC4 act	TRPC4 potent	TRPC6 act	TRPC6 inh	HEK293 MPD ctr-2	HEK293 MPD ctr 2-2	TRPC4 ctr mod	TRPC4 ctr inh 2	TRPC6 block conf	TRPC6 act confirm	others
Cc1nc2cc(NC(=O)N3CC4(C)CC3CC(C)(C)C4)ccc2n1C (stereo not given)	i	i	i	i	-6.1*	i	i	i	i	i	i
NCC(c1ccccc1)(c1ccccc1)c1ccccc1	-8*	117*	i	i	-6.6*	i	i	18%*	74%*	42%*	i
Cc1cc(OCC(=O)Nc2ccc(N3CCN(C)CC3)cc2)ccc1Cl	-6*	i	i	i	-5.1*	i	i	30%*	52%*	i	i
CCCCSc1nc2sc3c(c2c(=O)n1-c1ccccc1)CCN(C)C3	i	i	i	i	i	·	·	·	·	·	·
COc1ccc2[nH]c(C(=O)O)c(NC(=O)c3cc(OC)c(OC)c(OC)c3)c2c1	i	i	i	i	i	·	·	·	·	·	·
O=C(N/N=C/c1cccc([N+](=O)[O-])c1)c1cc[n+](CCO)cc1	i	i	i	i	-5.7*	-88%*	i	-22%*	i	i	i
O=C(CCCOc1ccc(Br)cc1)Nc1ccc(S(=O)(=O)N2CCOCC2)cc1	i	i	i	i	i	·	·	·	·	·	·
NC(=O)CC(NC(=O)Cc1cccc2ccccc12)c1ccc(NCCCN2CCCC2=O)c([N+](=O)[O-])c1 (stereo not given)	i	i	i	i	i	·	·	·	·	·	·
CCc1ccc(Nc2n[n+](-c3ccccc3)c(-c3c(Cl)cccc3Cl)s2)cc1	i	i	i	i	i	·	·	·	·	·	·
c1ccc(Nc2nc(N3CCOCC3)nc(N3CCOCC3)n2)cc1	i	i	i	i	i	·	·	·	·	·	·
CC(=O)OCCc1c2ccccc2c(CCCN(C)C)c2ccccc12	i	i	i	i	-6.1*	-87%*	i	-18%*	67%*	48%*	i
CNC(=O)c1cc2c(=O)n3cccc(C)c3nc2n(C(C)C)c1=N	i	i	i	i	-12*	-209%*	121%*	-40%*	66%*	82%*	i
C/C(=N\NC(=S)NC(C)C)c1ccccc1OC(F)F	i	i	i	i	-8.8*	·	·	·	·	i	i	TRPC4 sel inh 2=i;TRPC4 spec=i;HEK293 MPD ctr 2-1=i;HEK293 MPD ctr-1=i
COc1ccc(Nc2ccc(N3C(=O)CC(C)C3=O)cc2[N+](=O)[O-])cc1OC (stereo not given)	i	i	i	i	i	·	·	·	·	·	·
CCOC(=O)N1CCN(S(=O)(=O)c2ccc(C(=O)N(CCCN(C)C)c3nc4cc(OC)ccc4s3)cc2)CC1	i	i	i	i	-5.6*	i	i	-25%*	81%*	73%*	i
CN(C)Cc1c(O)ccc2cc(-c3nc4ccccc4n3C)c(=O)oc12	i	i	i	i	-5*	444%*	i	-24%*	i	i	i
Cc1onc(-c2ccccc2Cl)c1C(=O)Nc1nnc(Cc2ccc(Cl)cc2)s1	i	i	i	i	-6.6*	·	·	·	·	i	i	TRPC4 sel inh 2=i;TRPC4 spec=i;HEK293 MPD ctr 2-1=i;HEK293 MPD ctr-1=i
CN(C)CCCNc1nc2sc3c(c2c(=O)n1CCc1ccccc1)CCCCC3	i	i	i	i	-7*	·	·	·	·	i	i	TRPC4 sel inh 2=74%*;TRPC4 spec=-11%*;HEK293 MPD ctr 2-1=i;HEK293 MPD ctr-1=i
Cc1ccc(-c2cc3cccc[n+]3cc2-c2ccc(C)cc2)cc1	i	i	i	i	-5.8*	-134%*	i	-20%*	29%*	60%*	i
COc1cccc(CNC(=O)c2nnn(CC(=O)Nc3cccc(C)c3)c2N)c1	i	i	i	i	i	·	·	·	·	·	·
CCOc1ncccc1C(=O)Nc1c(C)n(C)n(-c2ccccc2)c1=O	i	i	i	i	i	·	·	·	·	·	·
O=C(N/N=C/c1ccc([N+](=O)[O-])s1)c1ccccc1	i	i	i	i	-6*	i	i	i	i	i	i
CN1CCCC(OC(=O)c2ccccc2F)C1 (stereo not given)	i	i	i	i	i	·	·	·	·	·	·
CCOC(=O)/C(=N\Nc1ccccc1[N+](=O)[O-])c1csc(N)n1	i	i	i	i	-5.2*	i	i	-18%*	i	i	i
COc1cc(-c2cc[n+](C)cc2)ccc1O	i	i	i	i	-6*	-329%*	i	-53%*	i	i	i
CC(=O)c1ccc(C(=O)N(CCN(C)C)c2nc3c(Cl)cccc3s2)cc1	i	i	i	i	i	·	·	·	·	·	·
Cc1c(C)n(C)c2ccc(C(=O)N3CCN(c4ccccc4)CC3)cc12	i	i	i	i	-7.2*	i	i	i	i	40%*	i
Clc1ccc2nc(CN3CCCCC3)cn2c1	i	i	i	i	i	·	·	·	·	·	·
Cc1ccc(-n2nnnc2CNC(=O)c2ccc3c(c2)OCO3)cc1C	i	i	i	i	-8.1*	i	95%*	19%*	i	80%*	i
